Measurements from ChEMBL document CHEMBL1157455, “Synthesis and anti-hepatitis B virus evaluation of novel ethyl 6-hydroxyquinoline-3-carboxylates in vitro” (Bioorg Med Chem, 2008).
Calls of active or inactive are those of the source. The rule behind the calls is not given here.

How the values were obtained:
[1] = Cytotoxicity against human HepG2.2.15 cells after 9 days by MTT assay; format: cell-based, HepG2 2.2.15; settings: read-out: TC50
Outline: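 HepG2.2.15 cells were treated as in the antiviral assay (RPMI 1640, 2% FBS, daily renewal), with untreated controls on each plate. Viability after 9 days of treatment was read from neutral red uptake as absorbance at 510 nm relative to untreated cells. TC50 is the 50% cytotoxic concentration.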

Hepatitis B virus [2] = experiment: Antiviral activity against HBV assessed as inhibition of viral e-antigen production by enzyme immunoassay; format: functional, organism-based
Outline: (§1)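 Confluent HepG2.2.15 cells were treated with varied doses in RPMI 1640 plus 2% FBS, with fresh medium and drug each day for 8 days. Secreted HBeAg or HBsAg in the supernatant was measured by semiquantitative enzyme immunoassay, giving a 50% inhibitory concentration (IC50).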

[3] = Selectivity index, ratio of TC50 for human HepG2.2.15 cells to IC50 for HBV e-antigen production
Outline: (§2)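 SI = TC50/IC50. TC50 is the 50% cytotoxic concentration in HepG2.2.15 cells by neutral red uptake after 9 days. IC50 comes from the 8-day HepG2.2.15 treatment in RPMI 1640 with 2% FBS, read by Southern blot for DNA or by enzyme immunoassay for secreted HBeAg or HBsAg.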

[4] = Selectivity index, ratio of TC50 for human HepG2.2.15 cells to IC50 for HBV DNA replication; outline: as §2
Hepatitis B virus [5] = experiment: Antiviral activity against HBV assessed as inhibition of viral DNA replication by Southern blot; format: functional, organism-based
Outline: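 Confluent HepG2.2.15 cultures were dosed across a range of concentrations in RPMI 1640 with 2% FBS. Medium and compound were renewed daily for 8 days. Intracellular HBV DNA was quantified by Southern blot hybridization and IC50 was taken as the 50% inhibitory concentration.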

Hepatitis B virus [6] = experiment: Antiviral activity against HBV assessed as inhibition of viral surface-antigen production by enzyme immunoassay; format: functional, organism-based; outline: as §1
[7] = Selectivity index, ratio of TC50 for human HepG2.2.15 cells to IC50 for HBV surface antigen production; outline: as §2
Hepatitis B virus [8] = experiment: Antiviral activity against HBV assessed as inhibition of viral surface-antigen production at <60 uM by enzyme immunoassay; format: functional, organism-based

Structure (SMILES) | IC50 (Hepatitis B virus [2]) [µM] | IC50 (Hepatitis B virus [5]) [µM] | IC50 (Hepatitis B virus [6]) [µM] | CC50 at 216 h [1] [µM] | Ratio [3] | Ratio [4] | Ratio [7] | Activity (Hepatitis B virus [8])
CCOC(=O)c1cc2c(Cn3ccnc3)c(O)c(OC)cc2nc1CSc1cccc(OC)c1 | 65.1 |  |  | 186 | 2.9 |  |  | 
CCOC(=O)c1cc2c(CN3CCCCC3)c(O)c(OC)cc2nc1CSc1ccc(F)c(F)c1 |  | 24.1 |  | 135 |  | 5.6 |  | 
CCOC(=O)c1cc2c(CN3CCN(C)CC3)c(O)c(OC)cc2nc1CSc1ccc(F)c(F)c1 |  |  | 11.2 | 55.3 |  |  | 4.9 | 
CCOC(=O)c1cc2c(CN3CCCC3)c(O)c(OC)cc2nc1CSc1ccc(F)cc1 | 9.3 | 10.2 | 8.5 | 47.3 | 5.1 | 4.6 | 5.6 | 
CCOC(=O)c1cc2c(CN3CCCC3)c(O)c(OC)cc2nc1CSc1ccccn1 |  |  |  | 17.5 |  |  |  | 
Nc1ccn([C@@H]2CS[C@H](CO)O2)c(=O)n1 [LAMIVUDINE] |  | 311 |  | 2210 |  | 7.1 |  | 
CCOC(=O)c1cc2c(Cn3ccnc3C)c(O)c(OC)cc2nc1CSc1ccc(F)cc1 | 16.2 | 30.6 |  | 78.5 | 4.8 | 2.6 |  | 
CCOC(=O)c1cc2c(CN3CCOCC3)c(O)c(OC)cc2nc1CSc1ccc(F)c(F)c1 | 10.9 |  | 5.8 | 79.7 | 7.3 |  | 13.7 | 
CCOC(=O)c1cc2c(Cn3ccnc3)c(O)c(OC)cc2nc1CSc1ccc(OC)c(OC)c1 |  |  |  | 189 |  |  |  | 
CCOC(=O)c1cc2c(Cn3ccnc3)c(O)c(OC)cc2nc1CSc1ccc(F)c(F)c1 | 16.4 | 9.4 |  | 133 | 8.1 | 14.1 |  | 
CCOC(=O)c1cc2c(Cn3ccnc3)c(O)c(OC)cc2nc1CSc1ccc(F)cc1 |  | 41.7 | 42.8 | 202 |  | 6.2 | 6 | 
CCOC(=O)c1cc2c(CN3CCCCC3)c(O)c(OC)cc2nc1CSc1ccccc1 |  | 45.2 |  | 60.7 |  | 1.3 |  | inactive
CCOC(=O)c1cc2c(CN3CCCC3)c(O)c(OC)cc2nc1C[S+]([O-])c1ccccn1 (configuration not stated) |  |  |  | 9.4 |  |  |  | 
CCOC(=O)c1cc2c(Cn3ccnc3)c(O)c(OC)cc2nc1C[S+]([O-])c1cccc(OC)c1 (configuration not stated) |  |  | 33.1 | 194 |  |  | 5.9 | 

Continued, in another order:

IC50 (Hepatitis B virus [2]) [µM] | IC50 (Hepatitis B virus [5]) [µM] | IC50 (Hepatitis B virus [6]) [µM] | Structure (SMILES) | CC50 at 216 h [1] [µM] | Ratio [3] | Ratio [4] | Ratio [7] | Activity (Hepatitis B virus [8])
20.5 |  |  | CCOC(=O)c1cc2c(CN(C)C)c(O)c(OC)cc2nc1CSc1ccccc1OC | 58.5 | 2.9 |  |  | 
 | 12.5 |  | CCOC(=O)c1cc2c(Cn3ccnc3)c(O)c(OC)cc2nc1C[S+]([O-])c1ccc(F)c(F)c1 (configuration not stated) | 90.8 |  | 7.3 |  | 
 | 32.8 | 17.4 | CCOC(=O)c1cc2c(CN(C)C)c(O)c(OC)cc2nc1CSc1ccc(F)cc1 | 120 |  | 3.7 | 6.9 | 
21.1 | 10.7 | 25.1 | CCOC(=O)c1cc2c(CN3CCCC3)c(O)c(OC)cc2nc1C[S+]([O-])c1ccc(F)cc1 (configuration not stated) | 166 | 7.9 | 15.5 | 6.6 | 
 | 5.3 |  | CCOC(=O)c1cc2c(CN3CCCC3)c(O)c(OC)cc2nc1C[S+]([O-])c1ccc(F)c(F)c1 (configuration not stated) | 16.5 |  | 3.1 |  | 
 | 21.9 | 36.5 | CCOC(=O)c1cc2c(CN(C)C)c(O)c(OC)cc2nc1C[S+]([O-])c1ccc(F)cc1 (configuration not stated) | 90.4 |  | 4.1 | 2.5 | 
98.1 | 4.7 | 26.2 | CCOC(=O)c1cc2c(Cn3ccnc3)c(O)c(OC)cc2nc1C[S+]([O-])c1ccc(F)cc1 (configuration not stated) | 160 | 1.6 | 34.1 | 6.1 | 
